Assay results taken from ChEMBL document CHEMBL1154087, “Novel orally active NPY Y5 receptor antagonists: Synthesis and structure-activity relationship of spiroindoline class compounds” (Bioorg Med Chem, 2009).
The source made the active and inactive calls. The calls are words filed in the database; no cut-off is given here.

Tests used:
[1] = target: T1, Neuropeptide Y receptor type 5 (Homo sapiens, UniProt Q15761); assay: Binding affinity to human neuropeptide Y5 receptor
T1 sequence (Q15761 whole entry): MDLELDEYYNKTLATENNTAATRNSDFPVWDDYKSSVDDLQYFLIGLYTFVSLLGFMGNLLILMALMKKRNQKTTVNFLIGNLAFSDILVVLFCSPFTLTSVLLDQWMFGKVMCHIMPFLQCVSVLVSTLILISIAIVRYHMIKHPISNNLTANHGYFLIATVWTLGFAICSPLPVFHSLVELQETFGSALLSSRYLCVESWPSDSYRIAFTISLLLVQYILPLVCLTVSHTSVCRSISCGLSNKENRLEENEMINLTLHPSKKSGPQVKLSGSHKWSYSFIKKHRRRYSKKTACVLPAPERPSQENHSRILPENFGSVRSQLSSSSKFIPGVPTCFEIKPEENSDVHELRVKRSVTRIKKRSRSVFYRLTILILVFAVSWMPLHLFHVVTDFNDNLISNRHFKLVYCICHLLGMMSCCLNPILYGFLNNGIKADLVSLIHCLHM

Rattus norvegicus [2] = assay: Suppression of Y5 agonist bovine pancreatic peptide-induced food intake in Sprague-Dawley rat at 1 mg/kg, po treated 1 hr before peptide administration measured after 2 hrs; format: functional
Procedure, shortened: (§1)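 bPP (5 µg) given ICV to SD rats in 10 µL of 10 mM PBS containing 0.05% BSA. Compound suspended in 0.5% methylcellulose in distilled water and given orally (5 mL/kg) 1 h before bPP. Cumulative food intake recorded over 0–2 h; n = 7 or more. MED is the lowest dose with a statistically significant reduction versus vehicle (P < 0.05 or P < 0.01).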

Mus musculus [3] = assay: Reduction in cumulative food intake in diet-induced obese C57BL/6J mouse at 30 mg/kg, po after 13 days relative to control; format: functional; parameters: scale not given: the % may be the effect or the level left
[4] = AUC in Sprague-Dawley rat at 10 mg/kg, po and 3 mg/kg, iv; format: ADME, organism-based; conditions: plasma
Procedure, shortened: (§2)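 Sprague-Dawley rats (n = 2) given 3 mpk iv and 10 mpk po. Plasma sampled at 5 min, 1 h and 4 h after iv dosing and at 0.5 h, 1 h and 2 h after po dosing. F, CL_tot, AUC and other PK parameters calculated by the trapezoidal method.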

Rattus norvegicus [5] = assay: Suppression of Y5 agonist bovine pancreatic peptide-induced food intake in Sprague-Dawley rat at 10 mg/kg, po treated 1 hr before peptide administration measured after 2 hrs; format: functional; procedure, shortened: as §1
[6] = Total clearance in Sprague-Dawley rat at 10 mg/kg, po and 3 mg/kg, iv; format: ADME, organism-based; conditions: in vivo; procedure, shortened: as §2
Brain = assay: Drug level in Sprague-Dawley rat brain at 10 mg/kg, po after 2 hrs; format: ADME, organism-based; parameters: dose 10 mg/kg, route oral; conditions: in vivo
Procedure, shortened: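 SD rats dosed orally at 10 mg/kg. Brain concentration measured 2 h after dosing and expressed as nmol/g.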

Mus musculus [7] = assay: Reduction in body weight in diet-induced obese C57BL/6J mouse at 30 mg/kg, po after 13 days; format: functional, organism-based; parameters: dose 30 mg/kg
[8] = Oral bioavailability in Sprague-Dawley rat at 10 mg/kg; format: ADME, organism-based; conditions: in vivo; procedure, shortened: as §2
[9] = Ratio of drug level in brain to plasma in Sprague-Dawley rat at 3 mg/kg, iv after 10 mins; format: ADME, organism-based; parameters: dose 3 mg/kg, route intravenous
Procedure, shortened: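 Rats (n = 2) dosed iv at 3 mpk. Brain and plasma concentrations taken 10 min after dosing, and brain penetration expressed as the brain/plasma ratio.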

Mus musculus [10] = species on record: Mus musculus; assay: Reduction in body weight in Y5 receptor knock-out diet-induced obese C57BL/6J mouse; format: functional, organism-based
Rattus norvegicus [11] = assay: Suppression of Y5 agonist bovine pancreatic peptide-induced food intake in Sprague-Dawley rat at 3 mg/kg, po treated 1 hr before peptide administration measured after 2 hrs; format: functional; procedure, shortened: as §1
Rattus norvegicus [12] = assay: Suppression of Y5 agonist bovine pancreatic peptide-induced food intake in po dosed Sprague-Dawley rat assessed as minimum effective dose treated 1 hr before peptide administration measured after 2 hrs; format: functional; procedure, shortened: as §1
[13] = Lipophilicity, calculated log D at pH 7.4
[14] = Cmax in Sprague-Dawley rat at 10 mg/kg, po and 3 mg/kg, iv; format: ADME, organism-based; conditions: in vivo; procedure, shortened: as §2
[15] = Tmax in Sprague-Dawley rat at 10 mg/kg, po and 3 mg/kg, iv; format: ADME, organism-based; conditions: in vivo; procedure, shortened: as §2
Mus musculus [16] = assay: Reduction in body weight in diet-induced obese C57BL/6J mouse at 100 mg/kg, po; format: functional, organism-based; parameters: dose 100 mg/kg

Structure (SMILES) | IC50 [1] [nM] | MED (Rattus norvegicus [12]) [mg/kg] | also measured
CCS(=O)(=O)N1CC2(CCN(C(=O)Nc3cn(-c4ccccc4)cn3)CC2)c2ccccc21 | 3.4 | 3 | inhibition in vivo at 1 mg/kg (Rattus norvegicus [2]): 34%; Activity (Mus musculus [3]): 8.8%; AUC [4]: 58.9 µM·h; inhibition in vivo at 10 mg/kg (Rattus norvegicus [5]): 57%; clearance [6]: 2.5 mL/min/kg; Drug uptake (Brain): 0.64 nmol/g; Activity (Mus musculus [7]): Active; bioavailability [8]: 37%; Kp at 10 min [9]: 0.22; Activity (Mus musculus [10]): inactive; inhibition in vivo at 3 mg/kg (Rattus norvegicus [11]): 45%; Activity (Rattus norvegicus [12]): Dose-dependent effect
CS(=O)(=O)N1CC2(CCN(C(=O)Nc3cn(-c4ccccc4F)cn3)CC2)c2ccccc21 | 3.9 | > 30 | 
COc1cccc2sc(NC(=O)N3CCC4(CC3)CN(S(C)(=O)=O)c3ccccc34)nc12 | 8.9 |  | 
CCS(=O)(=O)N1CC2(CCN(C(=O)Nc3cn(-c4ccccc4OC)cn3)CC2)c2ccccc21 | 4.9 | > 30 | 
CCS(=O)(=O)N1CC2(CCN(C(=O)Nc3cn(-c4ccccc4F)cn3)CC2)c2ccccc21 | 3.3 | 3 | bioavailability [8]: 23%; Kp at 10 min [9]: 0.25
CS(=O)(=O)N1CC2(CCN(C(=O)Nc3cn(-c4cccc(F)c4)cn3)CC2)c2ccccc21 | 1.8 | > 30 | 
CS(=O)(=O)N1CC2(CCN(C(=O)Nc3ccc4ncccc4c3)CC2)c2ccccc21 | 2.5 | > 30 | logD [13]: 2.74; bioavailability [8]: 24%; Kp at 10 min [9]: 0.03
CCS(=O)(=O)N1CC2(CCN(C(=O)Nc3cn(-c4ccc(OC)cc4)cn3)CC2)c2ccccc21 | 3.2 |  | 
CS(=O)(=O)N1CC2(CCN(C(=O)Nc3ccc(-c4ccccn4)cc3)CC2)c2ccccc21 |  | > 100 | AUC [4]: 1.8 µM·h; clearance [6]: 24.4 mL/min/kg; Cmax [14]: 0.6 µM; Tmax [15]: 0.25 h; Kp at 10 min [9]: 0.22
CS(=O)(=O)N1CC2(CCN(C(=O)Nc3ccc(-c4ccncc4)cc3)CC2)c2ccccc21 |  | 10 | AUC [4]: 10.8 µM·h; Activity (Mus musculus [16]): inactive; clearance [6]: 17.8 mL/min/kg; Cmax [14]: 5.5 µM; Tmax [15]: 1 h
CS(=O)(=O)N1CC2(CCN(C(=O)Nc3ccc(-c4cscn4)cc3)CC2)c2ccccc21 | 2.8 |  | 
CS(=O)(=O)N1CC2(CCN(C(=O)Nc3ccc(-c4nccs4)cc3)CC2)c2ccccc21 | 2.4 |  | 
CS(=O)(=O)N1CC2(CCN(C(=O)Nc3ccc(-n4nccn4)cc3)CC2)c2ccccc21 | 41 |  | 
CS(=O)(=O)N1CC2(CCN(C(=O)Nc3ccc(-c4ccco4)cc3)CC2)c2ccccc21 | 4.2 |  | 
CS(=O)(=O)N1CC2(CCN(C(=O)Nc3cc(-c4ccccc4)n[nH]3)CC2)c2ccccc21 | 1.4 | > 30 | logD [13]: 3.08; bioavailability [8]: 13%; Kp at 10 min [9]: 0.02
CC(=O)c1ccc(NC(=O)N2CCC3(CC2)CN(S(C)(=O)=O)c2ccccc23)cc1 | 2.7 |  | 
CS(=O)(=O)N1CC2(CCN(C(=O)Nc3cc(-c4ccccc4)no3)CC2)c2ccccc21 | 1.3 | > 30 | logD [13]: 2.53; bioavailability [8]: 23%; Kp at 10 min [9]: 0.22

Structure (SMILES) | IC50 [1] [nM] | MED (Rattus norvegicus [12]) [mg/kg] | also measured
CS(=O)(=O)N1CC2(CCN(C(=O)Nc3ccc(Cl)nc3)CC2)c2ccccc21 | 11 |  | 
CS(=O)(=O)N1CC2(CCN(C(=O)Nc3ccc(Oc4ccccc4)cc3)CC2)c2ccccc21 | 2.6 |  | 
CS(=O)(=O)N1CC2(CCN(C(=O)Nc3nnc(-c4ccccc4)s3)CC2)c2ccccc21 | 3.4 |  | 
CS(=O)(=O)N1CC2(CCN(C(=O)Nc3ccc(C(=O)c4ccccc4)cc3)CC2)c2ccccc21 | 0.68 |  | 
CCS(=O)(=O)N1CC2(CCN(C(=O)Nc3cn(-c4cccc(OC)c4)cn3)CC2)c2ccccc21 | 2 | 10 | bioavailability [8]: 50.1%; Kp at 10 min [9]: 0.11
CS(=O)(=O)N1CC2(CCN(C(=O)Nc3ncc(-c4ccccc4)s3)CC2)c2ccccc21 | 2.2 |  | 
CS(=O)(=O)N1CC2(CCN(C(=O)Nc3ccc(-c4cccnc4)cc3)CC2)c2ccccc21 |  | 100 | AUC [4]: 12.7 µM·h; clearance [6]: 13.3 mL/min/kg; Cmax [14]: 4.7 µM; Tmax [15]: 1 h
CS(=O)(=O)N1CC2(CCN(C(=O)Nc3nc4cc(Cl)ccc4o3)CC2)c2ccccc21 | 5 |  | 
CS(=O)(=O)N1CC2(CCN(C(=O)Nc3cccnc3)CC2)c2ccccc21 | > 1000 |  | 
CCS(=O)(=O)N1CC2(CCN(C(=O)Nc3cn(-c4ccc(F)cc4)cn3)CC2)c2ccccc21 | 4.1 | > 30 | 
CS(=O)(=O)N1CC2(CCN(C(=O)Nc3cn(-c4ccccc4)cn3)CC2)c2ccccc21 | 2.4 | > 30 | AUC [4]: 25.3 µM·h; clearance [6]: 3.9 mL/min/kg; logD [13]: 2.15; bioavailability [8]: 27%; Kp at 10 min [9]: 0.1
CCS(=O)(=O)N1CC2(CCN(C(=O)Nc3cn(-c4cccc(F)c4)cn3)CC2)c2ccccc21 | 3 | 30 | bioavailability [8]: 23%; Kp at 10 min [9]: 0.18
CS(=O)(=O)N1CC2(CCN(C(=O)Nc3ccc4ccccc4n3)CC2)c2ccccc21 | 6.1 |  | 
CS(=O)(=O)N1CC2(CCN(C(=O)Nc3ccc(Cl)cn3)CC2)c2ccccc21 | 7.1 |  | 
CS(=O)(=O)N1CC2(CCN(C(=O)Nc3ccc(-n4cccn4)cc3)CC2)c2ccccc21 | 3.2 |  | 
Cn1ccnc1-c1ccc(NC(=O)N2CCC3(CC2)CN(S(C)(=O)=O)c2ccccc23)cc1 | 9 |  | 
CS(=O)(=O)N1CC2(CCN(C(=O)Nc3cnc4ccccc4c3)CC2)c2ccccc21 | 5.4 |  | 
